Results from ChEMBL document CHEMBL1122285, “New myocardial imaging agents: stabilization of radioiodine as a terminal vinyl iodide moiety on tellurium fatty acids” (J Med Chem, 1983).
Where “and” joins values, the source holds several entries; their conditions need not be identical. Equal entries are not always repeated.

Key:
Rattus norvegicus [1] = test: Tested for distribution of radioactivity iodine 125 in heart of rat after 3 days intravenous administration; type: ADME, organism-based; details: in vivo, 72 h
Procedure, shortened: (§1)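 Fischer 344 rats, four per time point, under ether anaesthesia. Each received ~8.6 μCi of 125I-labelled fatty acid (sp act ~20 mCi/mmol) by lateral tail vein in 0.5 mL 6% bovine serum albumin with 10% final ethanol, filtered before injection. Percent injected dose/g was calculated against injectate standards and reported as mean (range). Thyroid weight was taken as body weight × 7.5 mg/100 g.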

Rattus norvegicus [2] = test: Tested for distribution of radioactivity iodine 125 in heart of rat after 30 min of intravenous administration (value in parentheses indicates range); type: ADME, organism-based; details: in vivo, 0.5 h; procedure, shortened: as §1
Rattus norvegicus [3] = test: Tested for distribution of radioactivity iodine 125 in heart of rat after 4 hours of intravenous administration; type: ADME, organism-based; details: in vivo; procedure, shortened: as §1
Rattus norvegicus [4] = test: Tested for distribution of radioactivity iodine 125 in heart of rat after 60 min of intravenous administration; type: ADME, organism-based; details: in vivo, 1 h; procedure, shortened: as §1
Rattus norvegicus [5] = test: Tested for distribution of radioactivity of iodine 125 in blood of rat after 2 hour of intravenous administration; type: ADME, organism-based; details: in vivo; procedure, shortened: as §1
Rattus norvegicus [6] = test: Tested for distribution of radioactivity of iodine 125 in blood of rat after 30 min of intravenous administration; type: ADME, organism-based; details: in vivo, 0.5 h; procedure, shortened: as §1
Rattus norvegicus [7] = test: Tested for distribution of radioactivity of iodine 125 in blood of rat after 3 days of intravenous administration; type: ADME, organism-based; details: in vivo, 72 h; procedure, shortened: as §1
Rattus norvegicus [8] = test: Tested for distribution of radioactivity of iodine 125 in blood of rat after 4 hours of intravenous administration; type: ADME, organism-based; details: in vivo; procedure, shortened: as §1
Rattus norvegicus [9] = test: Tested for distribution of radioactivity of iodine 125 in blood of rat after 5 min of intravenous administration; type: ADME, organism-based; details: in vivo; procedure, shortened: as §1
Rattus norvegicus [10] = test: Tested for distribution of radioactivity of iodine 125 in blood of rat after 60 min of intravenous administration; type: ADME, organism-based; details: in vivo, 1 h; procedure, shortened: as §1
Rattus norvegicus [11] = test: Tested for distribution of radioactivity of iodine 125 in heart of rat after 5 min of intravenous administration; type: ADME, organism-based; details: in vivo; procedure, shortened: as §1
Rattus norvegicus [12] = test: Tested for distribution of radioactivity of iodine 125 in kidney of rat after 2 hours of intravenous administration; type: ADME, organism-based; details: in vivo; procedure, shortened: as §1
Rattus norvegicus [13] = test: Tested for distribution of radioactivity of iodine 125 in kidney of rat after 3 days of intravenous administration; type: ADME, organism-based; details: in vivo, 72 h; procedure, shortened: as §1
Rattus norvegicus [14] = test: Tested for distribution of radioactivity of iodine 125 in kidney of rat after 30 min of intravenous administration; type: ADME, organism-based; details: in vivo, 0.5 h; procedure, shortened: as §1
Rattus norvegicus [15] = test: Tested for distribution of radioactivity of iodine 125 in kidney of rat after 4 hours of intravenous administration; type: ADME, organism-based; details: in vivo; procedure, shortened: as §1
Rattus norvegicus [16] = test: Tested for distribution of radioactivity of iodine 125 in kidney of rat after 5 min of intravenous administration; type: ADME, organism-based; details: in vivo; procedure, shortened: as §1
Rattus norvegicus [17] = test: Tested for distribution of radioactivity of iodine 125 in liver of rat after 2 hr of intravenous administration; type: ADME, organism-based; details: in vivo; procedure, shortened: as §1
Rattus norvegicus [18] = test: Tested for distribution of radioactivity of iodine 125 in liver of rat after 30 min of intravenous administration; type: ADME, organism-based; details: in vivo, 0.5 h; procedure, shortened: as §1
Rattus norvegicus [19] = test: Tested for distribution of radioactivity of iodine 125 in liver of rat after 3 days of intravenous administration; type: ADME, organism-based; details: in vivo, 72 h; procedure, shortened: as §1
Rattus norvegicus [20] = test: Tested for distribution of radioactivity of iodine 125 in liver of rat after 5 min of intravenous administration; type: ADME, organism-based; details: in vivo; procedure, shortened: as §1
Rattus norvegicus [21] = test: Tested for distribution of radioactivity of iodine 125 in liver of rat after 60 min of intravenous administration; type: ADME, organism-based; details: in vivo, 1 h; procedure, shortened: as §1
Rattus norvegicus [22] = test: Tested for distribution of radioactivity of iodine 125 in thyroid of rat after 30 min of intravenous administration; type: ADME, organism-based, Thyroid gland; details: in vivo, 0.5 h; procedure, shortened: as §1
Rattus norvegicus [23] = test: Tested for distribution of radioactivity of iodine 125 in thyroid of rat after 5 min of intravenous administration; type: ADME, organism-based, Thyroid gland; details: in vivo; procedure, shortened: as §1
Rattus norvegicus [24] = test: Tested for distribution of radioactivity of iodine 125 in thyroid of rat after 60 min of intravenous administration; type: ADME, organism-based, Thyroid gland; details: in vivo, 1 h; procedure, shortened: as §1
Rattus norvegicus [25] = test: Tested for distribution of radioactivity of tellurium-123 in blood of rat after 30 min of intravenous administration; type: ADME, organism-based; details: in vivo, 0.5 h
Procedure, shortened: (§2)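 123mTe-labelled fatty acid (sp act ~20 mCi/mmol), ~6.8–8.4 μCi per rat, was given by lateral tail vein in 0.5 mL 6% BSA with 10% final ethanol to ether-anaesthetised Fischer 344 rats, four per time point. Tissue activity is expressed as mean % injected dose/g (range) against injectate standards.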

Rattus norvegicus [26] = test: Tested for distribution of radioactivity of tellurium-123 in blood of rat after 5 min of intravenous administration; type: ADME, organism-based; details: in vivo; procedure, shortened: as §2
Rattus norvegicus [27] = test: Tested for distribution of radioactivity of tellurium-123 in blood of rat after 60 min of intravenous administration; type: ADME, organism-based; details: in vivo, 1 h; procedure, shortened: as §2
Rattus norvegicus [28] = test: Tested for distribution of radioactivity of tellurium-123 in heart of rat after 5 min of intravenous administration; type: ADME, organism-based; details: in vivo; procedure, shortened: as §2
Rattus norvegicus [29] = test: Tested for distribution of radioactivity of tellurium-123 in heart of rat after 60 min of intravenous administration; type: ADME, organism-based; details: in vivo, 1 h; procedure, shortened: as §2
Rattus norvegicus [30] = test: Tested for distribution of radioactivity of tellurium-123 in kidney of rat after 30 min of intravenous administration; type: ADME, organism-based; details: in vivo, 0.5 h; procedure, shortened: as §2
Rattus norvegicus [31] = test: Tested for distribution of radioactivity of tellurium-123 in kidney of rat after 5 min of intravenous administration; type: ADME, organism-based; details: in vivo; procedure, shortened: as §2
Rattus norvegicus [32] = test: Tested for distribution of radioactivity of tellurium-123 in kidney of rat after 60 min of intravenous administration; type: ADME, organism-based; details: in vivo, 1 h; procedure, shortened: as §2
Rattus norvegicus [33] = test: Tested for distribution of radioactivity of tellurium-123 in liver of rat after 30 min of intravenous administration; type: ADME, organism-based; details: in vivo, 0.5 h; procedure, shortened: as §2
Rattus norvegicus [34] = test: Tested for distribution of radioactivity of tellurium-123 in liver of rat after 5 min of intravenous administration; type: ADME, organism-based; details: in vivo; procedure, shortened: as §2
Rattus norvegicus [35] = test: Tested for distribution of radioactivity of tellurium-123 in liver of rat after 60 min of intravenous administration; type: ADME, organism-based; details: in vivo, 1 h; procedure, shortened: as §2
Rattus norvegicus [36] = test: Tested for distribution of radioactivity of tellurium-123 in lungs of rat after 30 min of intravenous administration; type: ADME, organism-based, Lung; details: in vivo, 0.5 h; procedure, shortened: as §2
Rattus norvegicus [37] = test: Tested for distribution of radioactivity of tellurium-123 in lungs of rat after 5 min of intravenous administration; type: ADME, organism-based, Lung; details: in vivo; procedure, shortened: as §2
Rattus norvegicus [38] = test: Tested for distribution of radioactivity of tellurium-123 in lungs of rat after 60 min of intravenous administration; type: ADME, organism-based, Lung; details: in vivo, 1 h; procedure, shortened: as §2
Rattus norvegicus [39] = test: Tested for distribution of radioactivity of iodine 125 in lungs of rat after 2 hours of intravenous administration; type: ADME, organism-based, Lung; details: in vivo; procedure, shortened: as §1
Rattus norvegicus [40] = test: Tested for distribution of radioactivity of iodine 125 in lungs of rat after 30 min of intravenous administration; type: ADME, organism-based, Lung; details: in vivo, 0.5 h; procedure, shortened: as §1
Rattus norvegicus [41] = test: Tested for distribution of radioactivity of iodine 125 in lungs of rat after 3 days of intravenous administration; type: ADME, organism-based, Lung; details: in vivo, 72 h; procedure, shortened: as §1
Rattus norvegicus [42] = test: Tested for distribution of radioactivity of iodine 125 in lungs of rat after 5 min of intravenous administration; type: ADME, organism-based, Lung; details: in vivo; procedure, shortened: as §1
Rattus norvegicus [43] = test: Tested for distribution of radioactivity of iodine 125 in lungs of rat after 60 min of intravenous administration; type: ADME, organism-based, Lung; details: in vivo, 1 h; procedure, shortened: as §1
Rattus norvegicus [44] = test: Tested for distribution of radioactivity of iodine 125 in liver of rat after 4 hr of intravenous administration; type: ADME, organism-based; details: in vivo; procedure, shortened: as §1
Rattus norvegicus [45] = test: Tested for distribution of radioactivity of tellurium-123 in heart of rat after 30 min of intravenous administration; type: ADME, organism-based; details: in vivo, 0.5 h; procedure, shortened: as §2
Rattus norvegicus [46] = test: Tested for distribution of radioactivity in heart of rat after 2 hours of intravenous administration; type: ADME, organism-based; details: in vivo; procedure, shortened: as §1
[47] = Tested for distribution of radioactivity of iodine 125 in kidney of rat after 60 min of intravenous administration; type: ADME; details: in vivo, 1 h; procedure, shortened: as §1

O=C(O)CCCCCCCCCCC[Te]CCC/C=C\I
Injected dose/g (Rattus norvegicus [1]): 0.09%
Injected dose/g (Rattus norvegicus [2]): 1.52%
Injected dose/g (Rattus norvegicus [3]): 0.76%
Injected dose/g (Rattus norvegicus [4]): 1.81%
Injected dose/g (Rattus norvegicus [5]): 0.68%
Injected dose/g (Rattus norvegicus [6]): 0.61%
Injected dose/g (Rattus norvegicus [7]): 0.03%
Injected dose/g (Rattus norvegicus [8]): 0.65%
Injected dose/g (Rattus norvegicus [9]): 0.15%
Injected dose/g (Rattus norvegicus [10]): 0.69%
Injected dose/g (Rattus norvegicus [11]): 1.46%
Injected dose/g (Rattus norvegicus [12]): 0.96%
Injected dose/g (Rattus norvegicus [13]): 0.08%
Injected dose/g (Rattus norvegicus [14]): 1.04%
Injected dose/g (Rattus norvegicus [15]): 0.93%
Injected dose/g (Rattus norvegicus [16]): 1.01%
Injected dose/g (Rattus norvegicus [17]): 2.45%
Injected dose/g (Rattus norvegicus [18]): 5.32%
Injected dose/g (Rattus norvegicus [19]): 0.09%
Injected dose/g (Rattus norvegicus [20]): 8.78%
Injected dose/g (Rattus norvegicus [21]): 4.39%
Injected dose/g (Rattus norvegicus [22]): 5.64%
Injected dose/g (Rattus norvegicus [23]): 1.62%
Injected dose/g (Rattus norvegicus [24]): 13.41%
Injected dose/g (Rattus norvegicus [25]): 0.84%
Injected dose/g (Rattus norvegicus [26]): 0.32% and 0.25%
Injected dose/g (Rattus norvegicus [27]): 0.95%
Injected dose/g (Rattus norvegicus [28]): 2.09%
Injected dose/g (Rattus norvegicus [29]): 1.92% and 0.83%
Injected dose/g (Rattus norvegicus [30]): 1.73% and 1.62%
Injected dose/g (Rattus norvegicus [31]): 1.46% and 1.54%
Injected dose/g (Rattus norvegicus [32]): 1.85%
Injected dose/g (Rattus norvegicus [33]): 5.53%
Injected dose/g (Rattus norvegicus [34]): 7.78% and 8.26%
Injected dose/g (Rattus norvegicus [35]): 4.49%
Injected dose/g (Rattus norvegicus [36]): 1.03%
Injected dose/g (Rattus norvegicus [37]): 0.91%
Injected dose/g (Rattus norvegicus [38]): 1% and 1.49%
Injected dose/g (Rattus norvegicus [39]): 0.81%
Injected dose/g (Rattus norvegicus [40]): 0.89%
Injected dose/g (Rattus norvegicus [41]): 0.1%
Injected dose/g (Rattus norvegicus [42]): 0.92%
Injected dose/g (Rattus norvegicus [43]): 1.02%
Injected dose/g (Rattus norvegicus [44]): 1.95%
Injected dose/g (Rattus norvegicus [45]): 1.98%
Injected dose/g (Rattus norvegicus [46]): 1.03%
Injected dose/g [47]: 1.15%
